Results from ChEMBL document CHEMBL4513216, “Probing the Open Global Health Chemical Diversity Library for Multistage-Active Starting Points for Next-Generation Antimalarials” (ACS Infect Dis, 2020).

Experiment: Toxicity liver stage against HepG2, at 10uM
Type: cell-based
Design: test concentration 10 uM, cell line HepG2-A16-CD81EGFP
Conditions: human, HepG2-A16-CD81EGFP cells; read-out: INHIBITION
In short: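 Uninfected HepG2-A16-CD81EGFP cells, 3 × 10^3 per well, 1536-well, plated on prespotted compound at 10 μM final, parasite-free screening media added to match infected plates; puromycin 10 μM positive, DMSO 0.5% negative; run in parallel with 48 h PbLuc assay at 37 °C, 5% CO2; viability by CellTiter-Glo luminescence, normalized to controls.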

SMILES	cytotoxicity at 10 µM [%]
CCOc1ccc(C(=O)N2CCCC(n3nc(C)nc3C)C2)cc1 (stereo not drawn)	-4.34
O=C(c1cccnc1)N1CCC2(CCN(C(=O)N3CCCC3)CC2)C1	-103
Cc1cc(C(=O)Nc2ccc(OCCN3CCN(C)CC3)cc2)[nH]n1	-2.51
Cc1nonc1-c1nc(C(C)C)nn1-c1ccc2c(c1)OCO2	-6.9
CCn1cnnc1CNC(=O)N1CCC(OCc2ccccc2)CC1	-5.26
O=C1COC2(CCN(C(=O)C3CC=CC3)CC2)CN1Cc1cccnc1	3.27
CC(C)Oc1ncccc1CNC(=O)c1cc[nH]n1	-9.12
CC(C)(C)n1ccc(C(=O)N2CCCC(c3ncc[nH]3)C2)c1 (stereo not drawn)	2.96
Cc1cnc(C(=O)N2CCOCC2C)cn1 (stereo not drawn)	-3.83
CCCc1cc(=O)[nH]c2nnc(SCC(=O)NCc3ccc(C)cc3)n12	-15.7
Cc1c[nH]nc1C1CCCN(C(=O)c2c(C)noc2C)C1 (stereo not drawn)	-3.53
Cc1cn(CC(=O)NC2CCC(C(=O)O)CC2)c2ccccc12 (stereo not drawn)	-0.214
CCc1cc(NCCNC(C)=O)nc(N2CCOCC2)n1	2.38
COC[C@]12COC[C@H]1CN(Cc1ccc3c(c1)OCO3)C2	-108
Cc1cccc2c(CCNS(=O)(=O)C3CCOC3)c[nH]c12 (stereo not drawn)	12.7
Cc1ccc2nc(C(=O)N3CC(c4cccnc4)C3)cn2c1	-7.5
COc1ccccc1OCCCN1C(=O)CCNC1=O	-3.7
CC(C)N(C)CC(=O)N1CCCC(c2ccc(C(=O)O)cc2)C1 (stereo not drawn)	-6.09
CC(C)N(C(=O)CCc1ccco1)C1CCOCC1	-5.63
CN(C)c1ccc(NC(=O)c2ccnn2C)nc1	15.1
CCc1nnc(CN2CCC(C3CCCCCN3C(C)=O)CC2)o1 (stereo not drawn)	-43
Cc1nc(C2CN(C)CCO2)cc(N2CCC(CO)CC2)n1 (stereo not drawn)	-34
COc1ccc(C2CCCN2C(=O)NCCNc2ncccn2)cc1 (stereo not drawn)	-8.18

SMILES	cytotoxicity at 10 µM [%]
CCN1C[C@H]2CCN(C(=O)c3cc[nH]n3)CC[C@H]2S1(=O)=O	12.2
COc1cc(CNC(=O)c2cc(S(C)(=O)=O)ccc2C)ccn1	-1.65
CC(=O)NCCNCC1(O)CCCN(CCC2CCCCC2)C1=O (stereo not drawn)	6.27
CC(C)(C)C(=O)NS(=O)(=O)c1ccc(F)cc1C(F)(F)F	-1.18
O=C(Cc1cccs1)N1CCCC(CNS(=O)(=O)Cc2ccccc2)C1 (stereo not drawn)	5.78
CCCC(C(=O)NC1CCN(S(C)(=O)=O)CC1)n1cccc1 (stereo not drawn)	-3.71
COCCN1C[C@@H]2CN(Cc3ccoc3)CCC[C@]2(C(=O)O)C1	-139
NC(=O)N1CCC2(CC1)CN(c1ncccn1)CCO2	-75.1
NC(=O)CN(Cc1ncc(-c2ccc(Cl)cc2)o1)C1CCCC1	-1.99
CCc1nc(CN2CC[C@@](O)(CCOC)[C@H](C)C2)cs1	10
CCOc1ccc(C(=O)NC2CC2)cc1C	8
O=C(CS(=O)(=O)C1CCCC1)NC(c1ccc(F)cc1)C1CC1 (stereo not drawn)	-159
CC(C)Cc1noc(CN(C)c2cc(N(C)C)ncn2)n1	-0.75
O=S(=O)(NCc1ccccc1)Nc1cccc(Cn2cncn2)c1	5.91
CN(C)CCN1CCCC12CCN(C(=O)c1cnccn1)CC2	4.99
COc1ncc(-c2cc(NC3CCCC3)nc3[nH]ccc23)c(OC)n1	16.3
CC(CN1CCCC1=O)NC(=O)c1cc(-c2cccc(Cl)c2)no1 (stereo not drawn)	5.75
Cc1nc2c(NC(CC(C)(C)C)c3cccnc3)ncnc2o1 (stereo not drawn)	4.24
O=C(NC1CCCN(CCc2ccccc2)C1)c1cnccn1 (stereo not drawn)	7.95
FC(F)(F)c1ccnc(N2CCCN(C3CCOCC3)CC2)c1	-7.49
COc1c(C2CCCN2c2ncnc3c2CCC3)c(C)nn1C (stereo not drawn)	10.5
COc1cc(Br)cc(CNC2CCCNC2=O)c1O (stereo not drawn)	2.37
COc1ccc(C2CC(=O)Nc3nc(N4CCOCC4)sc32)c(OC)c1 (stereo not drawn)	53.8

SMILES	cytotoxicity at 10 µM [%]
CCOC(=O)Cn1ccc(NC(=O)Cc2ccccc2F)n1	3.33
Cc1ccc(CN2CCOC3(COCCN(CCN(C)C)C3)C2)o1 (stereo not drawn)	-1.65
CCSc1ccc(C(=O)N2CCCC2C(=O)N2CCOCC2)cn1 (stereo not drawn)	-6.98
O=C(c1cc(Br)ccc1-n1cnnn1)N1CCCC1	-9.24
Cc1noc(C)c1S(=O)(=O)NCC(C)(O)c1ccc2c(c1)OCO2 (stereo not drawn)	0.331
Cc1cc(C(C)(O)CNC(=O)c2ccc(Br)o2)c(C)o1 (stereo not drawn)	-0.159
COCc1ccc(C(=O)N2CCOCC2c2ccc(C)o2)cc1 (stereo not drawn)	-5.48
CCOCC(=O)N1CC[C@H]2[C@@H]1CCC(=O)N2Cc1csc(C)n1	-85.2
CCNC(=O)N1CCCCC1CCO (stereo not drawn)	-4.27
CCOCCCn1c(NC(=O)c2scnc2C)nc2ccccc21	5.9
CCn1c(C)nnc1CN(C)C1CCN(CCOc2ccccc2)C1 (stereo not drawn)	0.796
COc1cccc(-c2nc(C)c(C(=O)NC(CO)CCSC)s2)c1 (stereo not drawn)	-7.71
COCCC(=O)N1C[C@H]2CN(Cc3cccc(C)n3)C(=O)[C@H]2C1	4.4
O=C(CCOc1ccccc1)NS(=O)(=O)Cc1ccccc1	-1.48
Cc1ccc(CNCc2c(C(C)C)nn(C)c2N2CCOCC2)s1	-3.03
CN(Cc1cccc(OC(F)(F)F)c1)C(=O)Cc1ccon1	-9.61
O=C(Nc1ccccc1F)c1nn(C2CCS(=O)(=O)C2)c2c1CCCC2 (stereo not drawn)	6.17
Cc1nc(CN2CCCC(NCc3csc(C(C)(C)C)n3)C2)no1 (stereo not drawn)	0.238
CN(CCC#N)C(=O)Cc1csc(-c2ncccn2)n1	-0.343
CC1c2cccn2CCN1C(=O)CCc1nc(-c2ccccc2)no1 (stereo not drawn)	0.45
COCCNC(=O)Cn1cc(OCc2ccc(F)cc2)c(=O)cc1C	-3.04
NC1CCCCN(Cc2cc(C3CCCCC3)no2)C1 (stereo not drawn)	-14.1
Cc1ccccc1OCCCC(=O)NC(C)c1nnc2n1CCC2 (stereo not drawn)	-11.5

SMILES	cytotoxicity at 10 µM [%]
Cn1ncc(N2CCC(CNC3CC(c4ccccc4)C3)CC2)cc1=O (stereo not drawn)	-2.15
Cc1cc(-c2nccs2)nc(C2CCN(Cc3ccccn3)CC2)n1	7.73
c1ccc(-c2nc3c(c(NCCn4cccc4)n2)CCNCC3)nc1	-51.9
CC(C)CC(CO)NS(=O)(=O)Cc1ccon1 (stereo not drawn)	-3.33
Nc1nnnn1NCc1ccccc1C(F)(F)F	5.56
COC(=O)[C@@H]1Cc2ncn(C)c2CN1S(=O)(=O)c1ccc(OC)cc1	-4.13
c1coc(CN2CCCn3c(CN4CCOCC4)nnc3C2)c1	4.86
COCC1c2c(cnn2C)CCN1Cc1ccc(C)o1 (stereo not drawn)	-5.73
Cc1nnc(C(C)N(C)Cc2c(C)nn(-c3ccccc3C)c2C)o1 (stereo not drawn)	-1.07
Cc1nc(CN2CCO[C@H]3[C@@H](OCc4ccccn4)CC[C@@H]32)cs1	0.179
NC(=O)CCOc1nc(-c2ccccc2Cl)no1	-1.64
CCN(Cc1ccoc1)Cc1nc(COC)no1	-0.566
Cc1ccc(CN2CC[C@H]3C(=O)N(c4cccnc4)CCO[C@H]3C2)o1	7.8
Cc1ncc(CNC(=O)N(C)Cc2ccc([S+](C)[O-])cc2)s1 (stereo not drawn)	9.35
Cc1ncsc1CN1C[C@@H]2COC[C@]2(CNC(=O)c2ccco2)C1	-73.8
c1ccc(C[C@H]2CN(Cc3nccs3)CC[C@H]2OCC2CC2)cc1	5.27
NC(=O)C1CN(C(=O)Nc2cc(Cl)cc(Cl)c2)CCO1 (stereo not drawn)	55.1
O=S1(=O)CCC(N(Cc2nc3ccccc3o2)Cc2cccs2)C1 (stereo not drawn)	-3.08
CN(C)S(=O)(=O)N1CCN(c2ccnc(N3CCCC3)n2)CC1	-13.3
O=C(CCc1ccsc1)NC1CCN(c2cccc(F)c2)CC1	-3.89
COC(C)c1cccc(NCc2cccs2)c1 (stereo not drawn)	-8.94
COc1ccccc1C(NC(=O)CN(C)C(C)C)c1noc(C)n1 (stereo not drawn)	-3.21
Cc1ccccc1CC(=O)NCc1cnc(CC2CCN(C)CC2)cn1	-1.25

SMILES	cytotoxicity at 10 µM [%]
O=C(c1cn(CC(=O)N2CCc3[nH]cnc3C2)c2ccccc12)C1CC1	10.2
O=S(=O)(Cc1ccccc1)NCCc1nnc2n1CCC2	14.5
c1cnn(CC2CN(Cc3noc(C4CC4)n3)CCO2)c1 (stereo not drawn)	-0.842
COCCNc1ncc(-c2cccc(OC)c2)c(-c2nccn2C)n1	7.49
O=C(NC1CC1)C1CNCCN1C(=O)CCOc1ccccc1 (stereo not drawn)	2.08
COCCOc1ccc(Cl)c(C(=O)N2CCN(CCO)CC2)n1	-4.33
OC1(c2cn(CC3CCN(C4CCSC4)CC3)nn2)CCCC1 (stereo not drawn)	0.445
O=C(NCCn1ccnc1)c1cncc(Br)c1	17.7
c1ccc2c(c1)CC(n1ccnc1-c1cc3n(n1)CCNC3)CO2 (stereo not drawn)	4.58
OC1(CNC2CCN(Cc3ccncc3)CC2)CCc2ccccc21 (stereo not drawn)	-1.41
CN1CCOC(CNCc2cccc(OCC(F)(F)F)c2)C1 (stereo not drawn)	-6.44
CC(C)Nc1n[nH]c2nc(C3CCN(C(=O)c4ccccn4)C3)ccc12 (stereo not drawn)	17
Cn1cnc(S(=O)(=O)NCCN2CCCCCC2=O)c1Cl	-14.2
O=C(NCCNC(=O)N1CCC(c2ccccc2)C1)C1CC1 (stereo not drawn)	-3.08
CN(CCC#N)C(=O)Cn1cnc2c(Br)cccc2c1=O	-1.6
Cc1cc(SCC(N)=O)nc(-c2cccc(F)c2)n1	-1.9
COc1ccccc1OCC(=O)NS(=O)(=O)c1ccccc1Br	-9.8
CCOc1ccc(NC(=O)NCc2csc(NC)n2)cc1C	-3.91
Cc1ccccc1N1CCCN(CC2(O)CCCNC2)CC1 (stereo not drawn)	-6.1
c1ccn(Cc2nnc3n2CCCN(Cc2ccoc2)C3)c1	0.993
CS(=O)(=O)N1C[C@H]2CNC[C@@]2(C(=O)NCCCc2ccccc2)C1	0.334
